Measurements as given in ChEMBL document CHEMBL1154777 (J Med Chem, 2009).
The source made the active and inactive calls. The rule behind the calls is not given here.

Legend:
[1] = biological target: T1, Mu-type opioid receptor (Homo sapiens, UniProt P35372); assay: Displacement of [3H]DAMGO from human mu opioid receptor expressed in CHO cells after 60 mins by liquid scintillation counting; format: cell-based
[2] = biological target: T2, Kappa-type opioid receptor (Homo sapiens, UniProt P41145); assay: Displacement of [3H]U69593 from human kappa opioid receptor expressed in CHO cells after 60 mins by liquid scintillation counting; format: cell-based
Outline: (§1)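 Membranes from CHO cells stably expressing one human opioid receptor, incubated at 25 °C in 50 mM Tris-HCl pH 7.5 with radioligand: [3H]DAMGO 0.25 nM (60 min), [3H]U69,593 1 nM (60 min), [3H]naltrindole 0.2 nM (3 h). […] Filtered on glass fibre (PEI-soaked for kappa), washed, scintillation counted; IC50 by log-probit fit, Ki via Cheng–Prusoff.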

[3] = biological target: Delta-type opioid receptor (Homo sapiens, UniProt P41143); assay: Displacement of [3H]naltrindole from human delta opioid receptor expressed in CHO cells after 3 hrs by liquid scintillation counting; format: cell-based; outline: as §1
[4] = species: Homo sapiens; assay: Selectivity ratio of Ki for human delta opioid receptor to Ki for human kappa opioid receptor
[5] = biological target: T2, Kappa-type opioid receptor; assay: Antagonist activity at human kappa opioid receptor expressed in CHO cells assessed as inhibition of U50488-stimulated [35S]GTPgammaS binding; format: functional, cell-based
[6] = biological target: T2, Kappa-type opioid receptor; assay: Agonist activity at human kappa opioid receptor expressed in CHO cells assessed as maximal stimulation of [35S]GTPgammaS binding relatiev to U50488; format: functional, cell-based
Outline: (§2)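 Agonist mode: 12 concentrations of each compound incubated with CHO cells expressing the receptor named in the line; agonist-stimulated [35S]GTPγS binding measured.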

[7] = biological target: T1, Mu-type opioid receptor; assay: Antagonist activity at human mu opioid receptor expressed in CHO cells assessed as inhibition of DAMGO-stimulated [35S]GTPgammaS binding at 10 uM; format: functional, cell-based
[8] = biological target: T2, Kappa-type opioid receptor; assay: Agonist activity at human kappa opioid receptor expressed in CHO cells assessed as stimulation of [35S]GTPgammaS binding; format: functional, cell-based; outline: as §2
[9] = biological target: T1, Mu-type opioid receptor; assay: Antagonist activity at human mu opioid receptor expressed in CHO cells assessed as inhibition of DAMGO-stimulated [35S]GTPgammaS binding; format: functional, cell-based
[10] = biological target: T1, Mu-type opioid receptor; assay: Agonist activity at human mu opioid receptor expressed in CHO cells assessed as maximal stimulation of [35S]GTPgammaS binding relatiev to DAMGO; format: functional, cell-based
Outline: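 12 concentrations of each compound incubated with CHO cells expressing the mu receptor; [35S]GTPγS binding stimulation measured, maximal stimulation taken as Emax.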

[11] = biological target: T1, Mu-type opioid receptor; assay: Agonist activity at human mu opioid receptor expressed in CHO cells assessed as stimulation of [35S]GTPgammaS binding; format: functional, cell-based
[12] = Chemical stability at pH 7.4 buffer assessed as hydrolysis half life; format: physicochemical
[13] = Chemical stability assessed as hydrolysis half life in presence of porcine liver esterase; format: ADME; conditions: pig, isolated protein

T1 sequence (P35372 whole entry): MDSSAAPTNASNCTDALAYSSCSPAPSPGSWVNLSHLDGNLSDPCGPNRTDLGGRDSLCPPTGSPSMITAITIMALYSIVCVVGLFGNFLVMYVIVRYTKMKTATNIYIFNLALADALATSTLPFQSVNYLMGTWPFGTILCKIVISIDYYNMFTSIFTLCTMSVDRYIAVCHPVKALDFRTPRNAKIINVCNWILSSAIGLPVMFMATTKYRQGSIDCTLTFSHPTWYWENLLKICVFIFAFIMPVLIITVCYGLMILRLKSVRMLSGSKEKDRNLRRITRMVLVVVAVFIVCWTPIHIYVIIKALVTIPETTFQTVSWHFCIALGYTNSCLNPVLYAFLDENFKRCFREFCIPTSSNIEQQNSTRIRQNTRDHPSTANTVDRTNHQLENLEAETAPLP
T2 sequence (P41145 whole entry): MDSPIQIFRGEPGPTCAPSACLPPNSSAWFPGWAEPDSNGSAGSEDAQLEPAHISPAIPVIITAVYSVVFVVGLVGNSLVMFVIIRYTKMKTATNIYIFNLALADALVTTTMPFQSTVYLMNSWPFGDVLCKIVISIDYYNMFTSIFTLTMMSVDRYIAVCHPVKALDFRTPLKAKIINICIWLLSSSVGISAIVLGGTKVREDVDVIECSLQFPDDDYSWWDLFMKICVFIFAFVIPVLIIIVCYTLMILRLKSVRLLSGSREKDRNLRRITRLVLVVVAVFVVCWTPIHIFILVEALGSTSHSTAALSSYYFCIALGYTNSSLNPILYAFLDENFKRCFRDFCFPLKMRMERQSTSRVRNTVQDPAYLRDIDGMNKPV
Delta-type opioid receptor, sequence (P41143 whole entry): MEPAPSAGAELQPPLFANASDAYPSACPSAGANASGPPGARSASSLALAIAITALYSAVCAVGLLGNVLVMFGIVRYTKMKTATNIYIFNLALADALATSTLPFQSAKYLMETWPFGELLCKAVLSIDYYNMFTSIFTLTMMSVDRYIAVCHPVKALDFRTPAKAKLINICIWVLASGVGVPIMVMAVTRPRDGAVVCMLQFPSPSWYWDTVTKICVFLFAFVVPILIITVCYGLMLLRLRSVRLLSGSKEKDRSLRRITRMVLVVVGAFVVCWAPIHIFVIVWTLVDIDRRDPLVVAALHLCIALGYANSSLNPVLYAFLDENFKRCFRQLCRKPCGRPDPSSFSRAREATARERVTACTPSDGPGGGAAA

| SMILES | Ki [1] [nM] | Ki [2] [nM] | Ki [3] [nM] | Ratio Ki [4] | IC50 [5] | Imax [5] | Emax [6] [%] | Imax [7] [%] | EC50 [8] [nM] | IC50 ([9]; cho) | Emax [10] [%] | EC50 [11] [nM] | t1/2 [12] [h] | Imax [9] | IC50 ([9]; read-out: IC50) [nM] | t1/2 [13] [h] |
| --- | --- | --- | --- | --- | --- | --- | --- | --- | --- | --- | --- | --- | --- | --- | --- | --- |
| COC(=O)C(C)CCCCCCC(C)C(=O)Oc1ccc2c(c1)[C@@]13CCCC[C@H]1[C@@H](C2)N(CC1CCC1)CC3 (stereo partly drawn) | 1.7 | 0.94 | 42 | 45 |  |  |  |  |  |  |  |  |  |  |  |  |
| CC(C)(CCCCCCC(C)(C)C(=O)Oc1ccc2c(c1)[C@@]13CCCC[C@H]1[C@@H](C2)N(CC1CCC1)CC3)C(=O)OCc1ccccc1 | 8.6 | 4.7 | 210 | 45 |  |  |  |  |  |  |  |  |  |  |  |  |
| CC(CCCCCCC(C)C(=O)Oc1ccc2c(c1)[C@@]13CCCC[C@H]1[C@@H](C2)N(CC1CCC1)CC3)C(=O)O (stereo partly drawn) | 0.46 | 0.42 | 20 | 48 | Not Active | inactive | 58 | 48 | 4.9 | Not Active | 25 | 13 |  |  |  |  |
| CC(C)(CCCCCCC(C)(C)C(=O)Oc1ccc2c(c1)[C@@]13CCCC[C@H]1[C@@H](C2)N(CC1CCC1)CC3)C(=O)Oc1ccc2c(c1)[C@@]13CCCC[C@H]1[C@@H](C2)N(CC1CCC1)CC3 | 0.47 | 0.47 | 15 | 32 | Not Active | inactive | 60 |  | 6.4 |  | 40 | 11 | 1.68 | 50% | 81 | 1.67 |
| O=C(CCCCCCCCC(=O)Oc1ccc2c(c1)[C@@]13CCCC[C@H]1[C@@H](C2)N(CC1CCC1)CC3)Oc1ccc2c(c1)[C@@]13CCCC[C@H]1[C@@H](C2)N(CC1CCC1)CC3 |  |  |  | 90 | Not Active | inactive | 65 |  |  |  |  |  | 0.767 | 44% |  | 1.83 |
| CC(CCCCCCC(C)C(=O)Oc1ccc2c(c1)[C@@]13CCCC[C@H]1[C@@H](C2)N(CC1CCC1)CC3)C(=O)Oc1ccc2c(c1)[C@@]13CCCC[C@H]1[C@@H](C2)N(CC1CCC1)CC3 (stereo partly drawn) | 0.95 | 0.62 | 37 | 60 | Not Active | inactive | 54 |  | 7.3 |  | 26 | 7.1 | 1.38 | 50% | 140 | 2.18 |
| C=CCN1CC[C@]23c4c5ccc(OC(=O)CCCCCCCCC(=O)Oc6ccc7c(c6)[C@@]68CCCC[C@H]6C(C7)N(CC6CCC6)CC8)c4O[C@H]2CCC[C@H]3[C@H]1C5 | 0.43 | 0.13 | 39 | 300 | Not Active | inactive | 86 |  | 1.6 |  | 34 | 2 |  | 73% | 25 |  |
| O=C(O)CCCCCCCCC(=O)Oc1ccc2c(c1)[C@@]13CCCC[C@H]1[C@@H](C2)N(CC1CCC1)CC3 | 0.71 | 0.29 | 18 |  | Not Active | inactive | 75 |  | 2.8 | Not Active | 110 | 3 |  | inactive |  |  |
| CC(C)(CCCCCCC(C)(C)C(=O)Oc1ccc2c(c1)[C@@]13CCCC[C@H]1[C@@H](C2)N(CC1CCC1)CC3)C(=O)O | 47 | 18 | 390 | 22 |  |  |  |  |  |  |  |  |  |  |  |  |
| CC(CCCCC(C)C(=O)Oc1ccc2c(c1)[C@@]13CCCC[C@H]1[C@@H](C2)N(CC1CCC1)CC3)C(=O)Oc1ccc2c(c1)[C@@]13CCCC[C@H]1[C@@H](C2)N(CC1CCC1)CC3 (stereo partly drawn) | 2.9 | 2.2 | 50 | 23 |  |  |  |  |  |  |  |  | 3.68 |  |  | 1.9 |
